Compounds with a hit are over-represented: about 5.2% of the library has one in this group of screens.
HCV core dimer = inhibitors of HCV core protein dimerization, primary screen, biochemical, TR-FRET, high-throughput; 0.33% of 300,000 active; TR-FRET GST/Flag-core106 dimerization, 1536-well; inhibition, % at 5 µM;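 active = inhibition above the mean of all tested compounds plus 3 SD, set per screening campaign, cut at about 45% in these data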
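System – GST-tagged and Flag-tagged HCV core protein residues 1-106 · Repeats – one well for each compound · Technique – TR-FRET 671 and 617 nm emission · Doses – one concentration, 5 µM, in 0.5% DMSO · Times – 4 h, 22.5 °C incubation · Also added – Eu donor and XL665 acceptor anti-tag antibodies · Measure – percent inhibition of core106 dimerization signal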
ZTA DNA inh = counter-screen for EBNA-1 inhibitors: inhibitors of Epstein-Barr virus ZTA; P03206; ZTA-DNA binding, fluorescence polarization; inhibition, % at 11 µM; 0.15% of 320,000 active; AID 2234; in the data active = inhibition above about 33%
Target sequence (P03206 whole entry, looked up): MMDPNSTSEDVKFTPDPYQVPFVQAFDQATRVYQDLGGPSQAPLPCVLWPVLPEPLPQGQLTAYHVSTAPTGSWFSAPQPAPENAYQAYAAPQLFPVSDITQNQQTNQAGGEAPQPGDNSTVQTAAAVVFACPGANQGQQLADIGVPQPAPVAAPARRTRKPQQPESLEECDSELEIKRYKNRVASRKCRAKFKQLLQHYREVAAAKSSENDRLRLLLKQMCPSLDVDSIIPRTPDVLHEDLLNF
HCV NS3 hel inh = inhibitors of HCV NS3 helicase, primary screen, biochemical, Cy5 molecular beacon fluorescence. Hepatitis C virus NS3 helicase. NS3 helicase DNA unwinding. inhibition, % at 10.9 µM. 0.56% of 290,000 active. AID 1800, 2009;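 active = inhibition above the mean of all tested compounds plus 3 SD, set per campaign, cut at about 35% in these data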;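 also: 0% = DMSO wells and 100% = thioflavine S control wells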
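Material: hepatitis C virus NS3 helicase domain fragment enzyme; measured by: Cy5 fluorescence, 0 and 60 min reads; control set: DMSO and thioflavine S; incubation: 60 min unwinding reaction at 25 °C after ATP addition; read-out basis: % inhibition from 60/0 min fluorescence ratio, DMSO 0%, thioflavine S 100%; repeats: singlicate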
PfM18AAP inh-1 = PfM18AAP inhibitors, malaria aminopeptidase, primary screen, biochemical, QFRET, recombinant enzyme. H-Glu-NHMec fluorogenic cleavage. 1.2% of 290,000 active. inhibition, % at 7.35 µM;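 active = inhibition above the campaign mean inhibition over all tested compounds plus 3 SD, cut at about 28% in these data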;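 also: 0% = plate median of test compound wells and 100% = 2 mM ZnCl2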
EBNA-1 inh = EBNA-1 DNA-binding inhibitors, primary screen, biochemical, fluorescence polarization. inhibition, % at 14.8 µM. 0.34% of 300,000 active; in the data active = inhibition above about 28%
ALR inh = inhibitors of human ALR sulfhydryl oxidase, primary screen, biochemical, H2O2 detection, HRP-luminol luminescence, single point; FAD-linked sulfhydryl oxidase ALR (Homo sapiens), P55789; purified ALR, DTT oxidation; inhibition, % (test concentration not listed); 3.8% of 290,000 active; AID 485317, 2010;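 active = mean replicate inhibition above about 79%, with every replicate also reaching it, limit read from the data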
Target sequence (P55789 whole entry, looked up): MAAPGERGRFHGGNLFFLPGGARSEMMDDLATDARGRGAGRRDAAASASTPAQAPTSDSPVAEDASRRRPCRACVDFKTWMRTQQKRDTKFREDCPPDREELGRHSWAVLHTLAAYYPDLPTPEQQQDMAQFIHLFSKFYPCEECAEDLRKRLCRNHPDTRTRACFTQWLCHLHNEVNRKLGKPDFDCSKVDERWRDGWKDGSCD
PfM18AAP inh-2 = PfM18AAP inhibitors, malaria aminopeptidase, confirmation, biochemical, QFRET, recombinant enzyme, triplicate | shares compounds with PfM18AAP inh-1 | H-Glu-NHMec fluorogenic cleavage | inhibition, % at 7.35 µM | 28% of 2,400 active;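 active = mean inhibition over replicate wells above the hit cutoff set for the earlier primary screen, cut at about 29% in these data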;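 also: 0% = median of test compound wells and 100% = 2 mM ZnCl2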
CTSL1 confirm = cathepsin L1 inhibitors, retest, confirmation, counter-screen for PFM18AAP inhibitor project, biochemical, QFRET, triplicate. shares compounds with PfM18AAP inh-1. purified cathepsin L1, Z-Leu-Arg-MCA fluorescence. inhibition, % at 5.96 µM. 2,400 tested, under 10 active;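 active = average inhibition across replicates above the hit cutoff set in the earlier primary screen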;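 also: 0% = median of test compound wells and 100% = Z-Phe-Ala-diazomethylketone 1 µM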
The depositor's hits bear a star; nt = no result shown.

SMILES	HCV core dimer	ZTA DNA inh	HCV NS3 hel inh	PfM18AAP inh-1	EBNA-1 inh	ALR inh	PfM18AAP inh-2	CTSL1 confirm
Cc1cc(C)c(S(=O)(=O)N2CCCC(C(=O)NC3CCCC3)C2)c(C)c1 (centres undefined)	-1.6	-13.0	4.6	-5.8	-4.6	nt	nt	nt
CCCC(=O)Nc1nnc(SCC(=O)NC2CC2)s1	-1.2	6.5	-4.9	-4.6	5.6	1.4	nt	nt
Cc1ccc(C)c(NC(=S)NCCc2ccc(F)cc2)c1	11.9	-15.6	7.1	3.1	5.8	4.4	nt	nt
S=C(NCCc1cccc(Cl)c1)NC1CCCCC1	nt	nt	-1.2	3.7	nt	12.1	nt	nt
N#C/C(=C\c1ccc(-c2ccccc2)o1)C(=O)Nn1cnnc1	-10.8	-10.5	10.9	63.3*	-0.1	97.6*	54.3*	6.0
COc1cc(/C=C/C(=O)c2c(O)cc(C)oc2=O)cc(OC)c1O	5.6	-4.6	7.2	42.1*	-10.1	nt	-16.1	-2.4
COC(=O)c1ccc(N/C=C\C(=O)c2ccc3c(c2)OCO3)cc1	-31.4	3.8	-3.2	-4.4	-0.4	-3.9	nt	nt
CC(=O)NCc1cccc(CNC(C)=O)n1	-15.5	6.6	1.3	8.1	-4.7	-0.1	nt	nt
COc1ccc(CN(C(=O)c2cccc(OC)c2)C2CCS(=O)(=O)C2)cc1 (centres undefined)	-5.5	-11.5	4.2	-9.9	2.5	-6.7	nt	nt
Cc1ccc(C(=O)C(NC(=O)c2ccco2)Nc2sc3c(c2C(N)=O)CCCC3)cc1 (centres undefined)	65.5*	-3.7	3.8	39.8*	-11.9	-10.3	-26.5	-7.8
CN1/C(=C\C(=O)CSc2ncn[nH]2)C(C)(C)c2ccccc21	-2.8	-21.9	8.5	66.3*	5.0	-7.0	16.2	1.6
COc1cc(N=Cc2c(CO)cnc(C)c2O)cc(OC)c1OC	-17.8	-2.9	19.6	35.0*	-2.1	99.2*	-13.1	-1.0
CC/C(=N/NC(=O)c1ccc2c(c1)OCO2)c1ccccc1O	-3.4	10.4	nt	nt	1.5	7.3	nt	nt
O=C(Oc1oc(-c2ccco2)nc1C=Nc1ccc(Cl)cc1)c1ccco1	-6.4	-22.4	1.6	2.1	-3.2	12.6	nt	nt
Cc1cccc(C2NC(=O)c3c(sc(C)c3C)N2)c1O (centres undefined)	-3.7	19.8	4.5	51.9*	-0.2	nt	-30.0	2.0
Cc1nnc(N/N=C\c2ccc(-c3cccc(C(=O)O)c3)o2)n1N	-17.0	-11.5	9.3	51.4*	0.7	-11.6	4.6	-1.9
Cc1c(Cl)cccc1NC(=O)Nn1cnnc1	nt	nt	8.1	82.0*	nt	-13.5	64.6*	1.4
COc1cccc(C2=CC(=O)CC(C)(C)C2)c1OC	nt	4.4	nt	nt	nt	3.8	nt	nt
N#CC1=C(N)Oc2n[nH]c(-c3cccnc3)c2C1c1ccc([N+](=O)[O-])o1 (centres undefined)	-4.9	6.8	3.3	33.1*	10.3	-1.4	-36.4	-5.4
O=C(NNC(=S)Nc1ccccc1)NNC(=S)Nc1ccccc1	-0.7	3.9	2.0	38.8*	-5.8	0.7	59.9*	-4.9
CC(=O)c1cccc(OCC(O)CN2CCN(C(=O)c3ccco3)CC2)c1 (centres undefined)	6.6	-1.8	-3.4	-5.6	-6.7	nt	nt	nt
Cc1ccc(S(=O)(=O)N2CCN(C(=O)C(C)Cn3cncn3)CC2)cc1 (centres undefined)	9.4	0.1	6.4	1.1	2.5	24.9	nt	nt
O=C(O)c1ccc(NNC(=S)Nc2cc(C(F)(F)F)ccc2Cl)cc1	-1.6	5.2	22.2	35.1*	-4.7	54.3	-30.2	-3.7
COc1ccc(-n2c(SCC(=O)C(C)(C)C)nc3c(sc(=S)n3-c3ccccc3)c2=O)c(OC)c1	15.2	12.1	7.9	36.7*	-3.5	-1.7	14.5	4.3

Screens: PubChem, several laboratories
